# ChEMBL document CHEMBL1128473, “[(Biaryloxy)alkyl]isoxazoles: picornavirus inhibitors” (J Med Chem, 1995)
# Experiments:
# Human rhinovirus sp. = assay: Concentration inhibiting 50% of the serotypes tested to 50% of the viral concentration of untreated controls following 72 hr of exposure; type: functional
# Summary of the method: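 Tissue culture infectious dose (TCID50) assay against a panel of 10 human rhinovirus serotypes. For each serotype, the viral concentration was compared with untreated controls after 72 h of compound exposure. MIC50 is the compound concentration at which half of the serotypes tested are reduced to 50% of the untreated-control viral concentration.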
# [1] = Metabolic stability expressed as half life values was monitored in vitro liver microsomal assay.; type: ADME, Microsome; conditions: liver microsomes
SMILES,MIC50 (Human rhinovirus sp.) [µM],half-life [1] [h]
Cc1cc(CCCOc2c(C)cc(-c3cccc(F)c3)cc2C)on1,0.32,–
Cc1cc(CCCOc2c(C)cc(-c3ccc(C(F)(F)F)cc3)cc2C)on1,1.7,–
Cc1cc(CCCOc2c(C)cc(-c3ccc(Cl)cc3)cc2C)on1,0.12,–
Cc1cc(CCCOc2c(C)cc(-c3cccc([N+](=O)[O-])c3)cc2C)on1,0.35,–
Cc1cc(CCCOc2c(C)cc(-c3cccc(Cl)c3)cc2C)on1,0.27,–
COc1ccc(-c2cc(C)c(OCCCc3cc(C)no3)c(C)c2)cc1,0.28,–
Cc1cccc(-c2cc(C)c(OCCCc3cc(C)no3)c(C)c2)c1,0.23,> 3.33
Cc1cc(CCCOc2c(C)cc(-c3ccc(N(C)C)cc3)cc2C)on1,0.66,–
Cc1cc(CCCOc2c(C)cc(-c3ccccc3)cc2C)on1,0.16,> 3.33
Cc1cc(CCCOc2c(C)cc(-c3ccc(O)cc3)cc2C)on1,0.77,–
